HNF4A DNA FP: change in binding of human HNF4A to DNA, primary screen, biochemical, fluorescence polarization, FITC-DNA. AID 1224865, 2016. activity change, % at 10 µM. 360,000 compounds, 0.3% hits. Hepatocyte nuclear factor 4-alpha (Homo sapiens), P41235. 1 h; in the data active = activity change above about 30%, passing the limit was not always enough
CSN deneddyl inh: inhibitors of CSN-mediated cullin deneddylation, primary screen, biochemical, fluorescence polarization, uHTS | COP9 signalosome complex subunit 5 (Homo sapiens), Q92905 | Purified CSN, SCF-Nedd8-OG deneddylation | inhibition, % at 12.5 µM | 360,000 compounds, 0.38% hits;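 active = pattern-corrected inhibition above about 35%, with an unprinted fluorescence ratio check between 0.5 and 1.5, limit read from the data, passing the limit was not always enough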;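 also: 0% = enzyme with substrate and 100% = substrate without enzyme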
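Assay system: purified human Csn5 enzyme expressed in HEK293T cells; measure: % inhibition; also added: SCFSkp2-Nedd8OG substrate at 10 nM final; technique: fluorescence polarization; times: reaction 90 min, room temperature; medium: Tris buffer pH 7.5, NaCl, DTT, Tween-20, trehalose, ovalbumin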
SENP1 FRET inh: human SENP1 catalytic domain inhibitors, primary screen, biochemical, FRET, uHTS | Sentrin-specific protease 1 (Homo sapiens), Q9P0U3 | recombinant SENP1 catalytic domain, CyPet-SUMO1-YPet FRET cleavage | inhibition, % at 10 µM | 360,000 compounds, 0.21% hits | AID 624204, 2012;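 active = inhibition at least 30% at 10 µM, raw YFP signal under a set limit, fluorescence ratio 0.5 to 1.5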;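 also: 0% = enzyme with DMSO and 100% = no enzyme wells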
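System: Recombinant human SENP1 catalytic domain, His6-tagged | Incubation: Enzyme reaction for 50 min at room temperature, dark | Medium: Tris pH 8 with BME, BSA, NP40 and catalase | Also added: 25 nM SUMO1 FRET substrate | Compound: 10 µM single point, 0.5% DMSO | Measured by: FRET fluorescence in CFP and YFP emission channels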
TPT1 inhibitor: Candida albicans TPT1 enzyme inhibitors, primary screen, biochemical, fluorescence polarization | tRNA 2'-phosphotransferase TPT1 (Candida albicans SC5314) | recombinant caTPT1, FP RNA substrate dephosphorylation | inhibition, % at 5 µM | 300,000 compounds, 0.81% hits | AID 1962, 2009;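 active = inhibition above the mean of all tested compounds plus 3 SD, set per screening campaign, cut at about 24% in these data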;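 also: plate controls were DMSO alone for no effect and ferristatin control at 100 nM for full effect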
Rpn11 inh: Rpn11 (PSMD14) deubiquitinase inhibitors, primary screen, biochemical, fluorescence polarization, uHTS | 26S proteasome non-ATPase regulatory subunit 14 (Homo sapiens), O00487 | 360,000 compounds, 0.59% hits | inhibition, % at 20 µM | human 26S proteasome, Ub4-pepOG fluorescence polarization; 20S core pre-blocked with epoxomicin;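 active = inhibition at 20 µM, scaled to each plate's controls, above about 33%, limit read from the data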
Rpn11 confirm: Rpn11 (PSMD14) deubiquitinase inhibitors, confirmation, biochemical, fluorescence polarization, single concentration; shares compounds with Rpn11 inh; purified human 26S proteasome, Ub4-pepOG fluorescence polarization; proteasome pretreated with epoxomicin; 1,900 compounds, 29% hits; inhibition, % at 20 µM
MMP-2 counter-1: MMP-2 enzyme inhibition, confirmation, counter-screen for RPN11 inhibitor project, biochemical, fluorescence, single concentration; shares compounds with Rpn11 inh; recombinant MMP-2, FRET peptide cleavage fluorescence; inhibition, % at 20 µM; 1,900 compounds, 4% hits; AID 602330, 2012;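 also: human MMP-2 activated beforehand with APMA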
Thrombin inh: bovine thrombin protease inhibition, confirmation, counter-screen for Rpn11 inhibitor project, biochemical, fluorescence polarization, single concentration | shares compounds with Rpn11 inh | bovine thrombin cleavage of Ub4-pepOG | inhibition, % at 20 µM | 1,900 compounds, 13% hits | AID 602333, 2012;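 active = mean inhibition at least 40% at 20 µM, or signal 3 deviations below plate average, so some actives read negative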;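 also: plate controls were thrombin with DMSO for no effect and buffer wells lacking thrombin for full effect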
Target sequence (P00735 whole entry, looked up): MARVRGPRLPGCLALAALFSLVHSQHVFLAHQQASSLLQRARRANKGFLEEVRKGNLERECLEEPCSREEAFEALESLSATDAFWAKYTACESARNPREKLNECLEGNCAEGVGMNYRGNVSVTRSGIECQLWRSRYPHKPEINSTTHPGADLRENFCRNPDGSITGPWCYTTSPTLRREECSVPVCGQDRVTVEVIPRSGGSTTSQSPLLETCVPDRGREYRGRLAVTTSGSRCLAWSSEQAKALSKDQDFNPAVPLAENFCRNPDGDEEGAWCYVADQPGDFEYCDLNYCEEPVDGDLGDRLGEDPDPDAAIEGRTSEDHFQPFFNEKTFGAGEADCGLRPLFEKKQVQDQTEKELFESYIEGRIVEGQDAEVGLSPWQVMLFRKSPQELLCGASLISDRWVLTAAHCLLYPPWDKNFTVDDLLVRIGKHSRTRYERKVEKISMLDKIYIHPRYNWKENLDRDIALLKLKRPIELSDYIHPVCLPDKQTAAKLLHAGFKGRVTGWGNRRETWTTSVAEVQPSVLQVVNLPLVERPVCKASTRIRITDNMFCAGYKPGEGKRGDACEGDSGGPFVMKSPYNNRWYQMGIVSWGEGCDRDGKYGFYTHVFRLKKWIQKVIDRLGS
CSN5 deneddyl: Csn5 deneddylation inhibitors, confirmation, biochemical, fluorescence polarization, single concentration, SCF-Nedd8OG substrate. shares compounds with CSN deneddyl inh. Csn5 deneddylation of SCF-Nedd8OG, 90 min. inhibition, % at 16.6 µM. 540 compounds, 62% hits. AID 720654, 2013; in the data active = inhibition above about 50%;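 also: 0% = DMSO with enzyme and 100% = no enzyme wells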
MMP-2 counter-2: MMP-2 protease inhibition counter-screen, confirmation, counter-screen for CSN deneddylation inhibitor project, biochemical, fluorescence, single concentration | shares compounds with CSN deneddyl inh | recombinant MMP-2, FRET substrate fluorescence, 60 min | inhibition, % at 16.6 µM | 540 compounds, 33% hits | AID 720655, 2013;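 active = corrected plate-normalized z-score of 5 or more, or -5 or less, or inhibition of 15% or more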;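 also: plate controls were DMSO wells with enzyme for no effect and buffer wells lacking MMP-2 for full effect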
Thrombin cntr: thrombin (bovine) inhibition, counter-screen for CSN hits. inhibition, % at 16.6 µM. shares compounds with CSN deneddyl inh. bovine thrombin cleavage of Ub4-pepOG, fluorescence polarization. AID 720656. 540 compounds, 49% hits;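 active = inhibition at or above a set limit, with a fluorescence interference ratio between 0.5 and a set maximum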
An asterisk follows results filed as active; . = no result shown; + = active, no number. Sampled rows, rich in hits. Any-hit rate of the full collection: about 1.6%. Rule as the data show it, unless noted: active = inhibition above about 40%; inactive = the rest.

SMILES	HNF4A DNA FP	CSN deneddyl inh	SENP1 FRET inh	TPT1 inhibitor	Rpn11 inh	Rpn11 confirm	MMP-2 counter-1	Thrombin inh	CSN5 deneddyl	MMP-2 counter-2	Thrombin cntr
O=C(CSc1nc(-c2ccc(F)cc2)nc2c1Cc1ccccc1O2)Nc1cccc(C(=O)O)c1	-87.0	42.7*	3.3	.	+	0.0	1.6	82.2*	6.2	30.1*	5.7
Cc1ccc2oc(-c3ccc(NC(=O)c4ccncc4)cc3O)nc2c1	13.5	-5.3	-5.8	-0.6	19.5	.	.	.	.	.	.
Cc1ccc(C(=O)O)cc1-c1ccc(/C=C2/NC(=O)N(c3ccccc3)C2=O)o1	-23.6	40.8*	-32.1	3.2	41.6*	74.9*	18.5	30.7	.	9.2	20.7*
COc1cc(/C=C2\SC(=S)N(NC(=O)c3ccncc3)C2=O)ccc1O	49.9*	38.6*	48.8*	17.9	102.6*	72.6*	29.4	65.1*	68.4*	11.8	38.0*
CCOC(=O)c1sc2nc3c(SCCC(=O)O)cc(C(=O)c4cc(OC)ccc4O)cn3c(=O)c2c1C	-1.5	104.1*	-37.8	.	162.8*	80.4*	30.9	8.1	87.2*	13.7	2.0
CCCNC(=O)C1(C)CCCN(C(=O)c2ccc(OC(F)F)cc2)C1 (centres undefined)	-2.0	4.0	3.4	.	2.4	.	.	.	.	.	.
Cc1cccc(N=C2NC(=O)/C(=C/C=C/c3ccco3)S2)c1C	-18.1	58.3*	0.3	18.9	64.9*	7.5	46.6*	10.4	63.3*	17.6*	37.5*
O=C(N/N=C/c1sc(=O)n(Cc2ccc(Br)cc2)c1Cl)c1ccco1	21.1	42.0*	-20.2	15.1	147.8*	-23.9	47.7*	38.4	47.3	53.9*	14.4
CC(C)(C)OC(=O)N1CCC(CNC(=O)c2ccc(F)cc2)CC1	-3.4	4.2	1.2	-1.8	4.6	.	.	.	.	.	.
Cc1nc(N/N=C/c2cccc([N+](=O)[O-])c2)cc(N2CCCCC2)n1	-4.1	0.3	1.1	.	-5.0	.	.	.	.	.	.
COc1ccc(O)c(/C=N/NC(=O)c2c(C)nnn2-c2nonc2N)c1	41.4*	87.8*	1.5	-5.5	171.2*	184.3*	21.3	25.8	-7.8	33.3*	7.7
CC1=NN(c2nc(N)nc(/C(C#N)=C/c3ccc([N+](=O)[O-])o3)n2)C(C)(C)C1	96.4*	42.3*	-29.4	.	78.8*	4.1	12.0	14.9	95.8*	1.2	12.2
C/C(O)=c1/cnc2nc3ccccc3n2c1=O	0.4	-0.2	3.0	-2.1	-0.3	.	.	.	.	.	.
